# Bioassay records deposited in PubChem by several laboratories.
# UBC13 inh: blocks human UBC13 polyubiquitin chain formation | P61088 | TR-FRET | inhibition, % at 20 µM | 330,000 compounds, 0.47% hits; in the data active = inhibition above about 45%, passing the limit was not always enough
# Target sequence (P61088 whole entry, looked up): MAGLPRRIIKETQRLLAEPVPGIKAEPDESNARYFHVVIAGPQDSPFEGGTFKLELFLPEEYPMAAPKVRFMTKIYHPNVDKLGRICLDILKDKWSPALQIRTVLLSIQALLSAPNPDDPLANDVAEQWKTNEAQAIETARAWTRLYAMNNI
# TMEM16A act: mouse TMEM16A channel activation, primary screen; Q8BHY3; HEK293 TMEM16A/YFP-H148Q/I152L, iodide quench fluorescence; active compounds read low; B-score at 10 µM; 340,000 compounds, 0.3% hits;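 active = fluorescence-ratio B-score plate-corrected deviation score at least 3 library SD below zero, with starting fluorescence score within 5 deviations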;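 also: channel opened by trigger with iodide after compound preincubation; score built on the fluorescence ratio of max minus min over baseline; more negative score means more quench and so TMEM16A activation or potentiation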
# Apaf-1 inh: blocks human Apaf-1 apoptosome activity; 330,000 compounds, 0.71% hits; inhibition, % at 20 µM; reconstituted apoptosome caspase-3 activity, DEVD-Rh110 fluorescence; O14727; AID 489030; active = inhibition of at least 40% at 20 µM
#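 Material: reconstituted apoptosome with Apaf-1, cytochrome c, caspase-9, procaspase-3, dATP; medium: pH 7.5 Hepes buffer with CHAPS, BSA, DTT; also added: cytochrome c and DEVD-Rh110 substrate; timing: 30 min plus 50 min, RT; signal: Rh110 fluorescence intensity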
# FID counter: displaces DNA intercalator in HCV helicase counter-screen; DNA fluorescent intercalator displacement, fluorescence; 290,000 compounds, 0.17% hits; AID 1845; inhibition, % at 7.9 µM; in the data active = inhibition above about 37%;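 also: higher means more ethidium bromide displaced from hairpin DNA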
# ANO1 block: blocks the mouse calcium-activated chloride channel TMEM16A; AID 588511; HEK293 TMEM16A/YFP iodide influx fluorescence, ionomycin; normalized B-score (activity score, 25-100; higher = stronger inhibition) at 10 µM; 310,000 compounds, 1.2% hits; Q8BHY3;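 active = ratio plate-corrected score three or more library SD toward inhibition, starting fluorescence score within five deviations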;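 also: score derived from kinetic fluorescence span divided by baseline fluorescence per well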
# Apaf-1 inh conf: confirmation of Apaf-1 inhibitors; shares compounds with Apaf-1 inh; reconstituted apoptosome, caspase-3 DEVD-Rh110 fluorescence; inhibition, % at 20 µM; 1,800 compounds, 25% hits;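 active = mean inhibition of at least 40% at 20 µM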
# Rh110 interf inh: interferes with Rh110 fluorescence, flagging false Apaf-1 inhibitors. shares compounds with Apaf-1 inh. Rh110 fluorescence interference, quenched caspase reaction. activation (fluorescence interference), % at 20 µM. 1,800 tested, under 10 active;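 active = signal rise of 40% or more at 20 µM, treated as a fluorescence artifact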
# Apaf1 inh interf: shows fluorescence interference in the Apaf-1 inhibitor assay format; shares compounds with Apaf-1 inh; fluorescence interference counterscreen, Apaf-1 assay format; IC50, µM; 460 tested, under 10 active; AID 588538; call rule not given here
# Hits are given with their value; 0 = inactive; - = no result shown; ! = not confirmed by another sample. In the library only some 2.4% were active in any assay of this set; here they are far more common.
SMILES,UBC13 inh,TMEM16A act,Apaf-1 inh,FID counter,ANO1 block,Apaf-1 inh conf,Rh110 interf inh,others
CCOc1ccc(C(C(=O)NC2CCCCC2)N(C(=O)Cc2cccs2)c2ccc(-n3cnnn3)c(OC)c2)cc1 (stereo not drawn),0,0,0,0,0,-,-,
Cc1ccccc1NC1=C/C(=N\S(=O)(=O)c2ccc(C(=O)O)cc2)c2ccccc2C1=O,0,0,96.7,0,0,98.2,0,Apaf1 inh interf=0
COc1ccc(C2/C(=C(/O)c3ccc4c(c3)CC(C)O4)C(=O)C(=O)N2CCCn2ccnc2)cc1 (stereo not drawn),0,0,42,0,0,0,0,
Cc1oc2c(c1C(=O)N1CCC(C)CC1)C(=O)c1ccccc1C2=O,0,-,42,0,0,0,0,
CC(=O)OCCCNc1cc(SCc2ccco2)c2nonc2c1[N+](=O)[O-],0,0,73.8,0,0,0,0,
COc1ccc(C2CC(=O)N3CN(c4ccc(C)c(Cl)c4)CSC3=C2C#N)cc1 (stereo not drawn),0,0,47.1,0,0,0,0,
CCCCc1cc(=O)oc2cc(OCC(=O)NCCN3CCOCC3)c(Cl)cc12,0,0,61,0,0,0,0,
COc1ccc(CCNC(=O)CN(Cc2ccc(Cl)cc2)S(C)(=O)=O)cc1OC,0,0,0,0,0,-,-,
COc1ccc(NC(=O)CN2C(=O)NC(C)(c3ccc(C)cc3)C2=O)c([N+](=O)[O-])c1 (stereo not drawn),0,0,0,0,0,-,-,
CCC(CO)Oc1cc(NCc2ccc(OC)cc2)c2ncn(C(C)C)c2c1 (stereo not drawn),0,0,0,-,-,-,-,
CCOc1ccc(NC2=CC(=O)C(=O)c3ccccc32)cc1,-,0,-,-,-,-,-,
CCCOC(=O)c1ccc(Oc2c(-c3ccc(OC)cc3O)n[nH]c2C)cc1,0,0,0,0,0,-,-,
Cn1c(CCN2CCCCC2)nc2cc(NC(=O)COc3ccccc3)ccc21,0,0,53,0,0,0,0,
O=C(Cc1cc(=O)[nH][nH]1)N/N=C/c1cccc(Cl)c1Cl,0,0,47.5!,0,0,0,0,
C=CCn1c(N)c(C(=O)Nc2ccccc2)c2nc3ccccc3nc21,0,0,67.4,0,0,0,0,
Cc1cc(-c2nnc(SCC(=O)Nc3ccc(Br)cc3F)n2N)n[nH]1,0,0,0,0,0,-,-,
Cc1[nH]n(-c2ccccc2)c(=O)c1/C=N/NC(=O)c1cccc(F)c1,0,0,62.2,0,0,67.0,0,Apaf1 inh interf=0
CC(C)Oc1ccc(CN2CCC(n3nccc3NC(=O)C3CC3)CC2)cc1,0,0,0,0,0,-,-,
Cc1cc(OC(=O)c2ccccc2)n(CCC#N)n1,0,0,43.2,0,0,0,0,
O=C(CN1CCc2cc3c(cc2C1)OCCCO3)Nc1cccc([N+](=O)[O-])c1,0,0,43,0,0,0,0,
COc1cccc2c1[C@@H]1CN(CCCCn3c(=O)[nH]c4c(sc5ncc(-c6ccccc6)nc54)c3=O)C[C@@H]1CO2,0,0,48.4,-,0,0,0,
C=CCNC(=O)c1c(N)n(-c2cccc(S(N)(=O)=O)c2)c2nc3ccccc3nc12,0,0,60.9,0,0,0,0,
C=CCN(c1ccccc1)S(=O)(=O)c1cccc(C(=O)NCc2ccncc2)c1,0,0,0,-,0,-,-,
CN1CCN(c2ccc(S(=O)(=O)N3CCCCC3)cc2NC(=O)/C=C/c2ccc(Cl)c([N+](=O)[O-])c2)CC1,0,0,51.2,-,0,0,0,
CCCCCc1ccc(OCCCC[n+]2ccc(C)cc2)c(CCCCC)c1,0,0,56,37,100,0,0,
SMILES,UBC13 inh,TMEM16A act,Apaf-1 inh,FID counter,ANO1 block,Apaf-1 inh conf,Rh110 interf inh,others
CCOC(=O)c1c(C)[nH]c(/C(C)=N/O)c1C,0,0,0,0,0,-,-,
Cc1nc2ccccc2c(=O)n1/N=C/c1ccc(O)cc1O,0,0,0,0,0,-,-,
O=C(NCc1ccncc1)C(=O)NCC(c1ccco1)N1CCN(c2ccccc2)CC1 (stereo not drawn),0,0,0,0,0,-,-,
CN(CC(=O)NCc1ccc2c(c1)OCO2)S(=O)(=O)c1ccc(F)cc1,0,0,0,0,0,-,-,
CC12COC3(C(=O)Nc4ccc(F)cc4)CC1CCC32C (stereo not drawn),0,0,0,0,0,-,-,
O=C(CC1C(=O)NCCN1Cc1ccc(Cl)c(F)c1)NC1CCCCC1 (stereo not drawn),0,0,0,0,0,-,-,
Cc1ccc(S(=O)(=O)NCc2ccc3c(c2)cc(C)n3C)cc1,0,0,50.6,0,0,0,0,
